Here are results for nine molecules from article PMC9071802 (RSC Advances, 2019).

The subject of data set [1] is Human Embryonic Kidney cell lines (HEK-293). Kind of data set: Cytotoxicity MTT assay. Format: cell-based. The note with it: HEK-293, 25, 50 and 100 μM, 24 h. A digest of the protocol:
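HEK cells were grown in high-glucose DMEM with 10% FBS and 1% pen-strep at 37 °C and 5% CO₂. They were seeded at 10⁴ cells/well and left overnight. Test compound from DMSO stock was diluted in medium to 25, 50 and 100 µM and applied for 24 h, with a DMSO blank and a positive control. MTT in phenol-red-free DMEM was added for 3 h. Formazan was dissolved in DMSO and read at 570 and 650 nm. Viability was expressed as % of untreated control.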

Data set [2] concerns P. aeruginosa MH602 lasB reporter strain (PlasB: gfp(ASV)). Kind of data set: Quorum sensing inhibition assay, GFP fluorescence of lasB reporter strain. Format: cell-based, Pseudomonas aeruginosa. The note with it: ± standard deviation, NA: no activity; for inhibition at 62.5 µM / inhibition at 125 µM / inhibition at 250 µM: Pseudomonas aeruginosa; for inhibition at 62.5 µM: read-out: Percentage inhibition of GFP fluorescence, 62.5 μM; for inhibition at 125 µM: read-out: Percentage inhibition of GFP fluorescence, 125 μM; for inhibition at 250 µM: read-out: Percentage inhibition of GFP fluorescence, 250 μM. In short, it runs like this: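 The reporter is a chromosomal lasB promoter–gfp(ASV) fusion responsive to 3-oxododecanoyl-HSL. Cultures were grown overnight in LB10, then diluted 1:100 in ABT with 0.25% tryptone and 0.13% yeast extract plus ampicillin 100 µg mL⁻¹ and gentamicin 20 µg mL⁻¹. Test compound in DMSO was tested at 62.5, 125 or 250 µM, with 1% DMSO controls. Cultures were incubated at 37 °C and shaken briefly before each read. Fluorescence (ex 485/em 535 nm) and OD600 were read every 30 min for 20 h, in triplicate per experiment.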

For data set [3], the system named is LasR, P. aeruginosa PAO-JP2. The note with it: read-out: IC50, LasR activity; cited from earlier work.
In data set [4] the test system is LasR, P. aeruginosa PAO-JG21. The conditions noted are these: read-out: IC50, LasR activity; cited from earlier work.

Turning to `O=C(Cn1cc(-c2ccc([N+](=O)[O-])cc2)nn1)Nc1nc2ccccc2[nH]1` [6p, N-(1H-Benzo[d]imidazol-2-yl)-2-(4-(4-nitrophenyl)-1H-1,2,3-triazol-1-yl)acetamide], in data set [1], the Cytotoxicity entry was “low cytotoxicity”. For the same molecule, in data set [2], the inhibition (commonly the percentage by which the read-out fell short of the control) at 62.5 µM worked out at 63.7 ± 7.51%, the inhibition at 125 µM worked out at 67.1 ± 5.45% and the inhibition at 250 µM was 68.2 ± 3.87%.

Turning to `O=C(Cn1cc(CCCC(=O)Nc2nc3ccccc3[nH]2)nn1)Nc1ccccn1` [11c, N-(1H-Benzo[d]imidazol-2-yl)-4-(1-(2-oxo-2-(pyridin-2-ylamino)ethyl)-1H-1,2,3-triazol-4-yl)butanamide], in data set [2], the inhibition at 62.5 µM was determined as 3.69 ± 11.2%, the inhibition at 125 µM stood at 15.7 ± 8.81% and the inhibition at 250 µM was 19.4 ± 8.16%.

On to `O=C(CCCc1cn(-c2ccc([N+](=O)[O-])cc2)nn1)Nc1nc2ccccc2[nH]1` [11d, N-(1H-Benzo[d]imidazol-2-yl)-4-(1-(4-nitrophenyl)-1H-1,2,3-triazol-4-yl)butanamide], for which, in data set [2], the inhibition at 62.5 µM turned out to be 21.2 ± 1.76%, the inhibition at 125 µM came out at 21.4 ± 2.62% and the inhibition at 250 µM worked out at 39.4 ± 4.6%.

For `Cc1cc2nc(NC(=O)CCCc3cn(CC(=O)NC4CCCC4)nn3)[nH]c2cc1C` [12a, 4-(1-(2-(Cyclopentylamino)-2-oxoethyl)-1H-1,2,3-triazol-4-yl)-N-(5,6-dimethyl-1H-benzo[d]imidazol-2-yl)butanamide], in data set [2], the inhibition at 62.5 µM was 28.5 ± 7.69%, the inhibition at 125 µM was found to be 34.1 ± 12.6% and the inhibition at 250 µM worked out at 48.5 ± 5.25%.

Turning to `Cc1cc2nc(NC(=O)CCCc3cn(CC(=O)NC4CCCCC4)nn3)[nH]c2cc1C` [12b, 4-(1-(2-(Cyclohexylamino)-2-oxoethyl)-1H-1,2,3-triazol-4-yl)-N-(5,6-dimethyl-1H-benzo[d]imidazol-2-yl)butanamide], in data set [2], the inhibition at 62.5 µM was 5.35 ± 10.2%, the inhibition at 125 µM was 9.74 ± 20.7% and the inhibition at 250 µM worked out at 30.8 ± 26.4%.

As for `Cc1cc2nc(NC(=O)CCCc3cn(CC(=O)Nc4ccccn4)nn3)[nH]c2cc1C` [12c, N-(5,6-Dimethyl-1H-benzo[d]imidazol-2-yl)-4-(1-(2-oxo-2-(pyridin-2-ylamino)ethyl)-1H-1,2,3-triazol-4-yl)butanamide], in data set [2], the inhibition at 125 µM was 7.07 ± 11.8% and the inhibition at 250 µM turned out to be 48.3 ± 13.4%.

With `O=C1C=C(Br)/C(=C/Br)O1` [Furanone 30, reference compound], the “Percentage inhibition of GFP fluorescence” value in data set [2] (62.5 μM) is 77.33 ± 2.00%; in data set [2] (125 μM), 83.02 ± 3.15%; in data set [2] (250 μM), 86.86 ± 1.18%.

As for `Cc1cc2nc(N)[nH]c2cc1C` [II, 5,6-dimethyl-2-aminobenzimidazole], the concentration for half-maximal inhibition (IC50) – broadly, the concentration that inhibits the measured activity by half – in data set [3] was 2300 nM; in data set [4] it was 1400 nM.

Regarding “N-(1H-Benzo[d]imidazol-2-yl)-2-(4-nonyl-1H-1,2,3-triazol-1-yl)acetamide [6e]”, the “Percentage inhibition of GFP fluorescence” value is reported as 24.87 ± 6.69% in data set [2] (62.5 μM), 37.20 ± 6.71% in data set [2] (125 μM) and 41.31 ± 7.90% in data set [2] (250 μM).
